One series has as its system K562. As to the kind of experiment: Growth inhibition of human K562 cells after 72 hrs by MTT assay. The format is functional. As to conditions: K562, 72 h. The method, boiled down:
(§1)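 Leukemia cells (1x10^5 cells/cm3) were exposed to compound for 72 h, then MTT (5 mg/cm3) was added for 4 h. Formazan was dissolved with 10% SDS in 0.01 mol dm-3 HCl and absorbance read at 595 nm. Percent growth was taken versus untreated control minus background. GI50 came from a variable-slope fit, as mean ± SD of three independent experiments in triplicate.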
For orientation: Tetrazolium assays rely on reduction of a dye to a coloured formazan, in cell work by metabolically active cells.

The next series relates to Caco-2. Kind of series: Growth inhibition of human Caco2 cells after 72 hrs by MTT assay. The format is functional. Particulars: Caco-2, 72 h. The method, boiled down:
(§2)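 Adherent cells (2x10^4 cells/cm3) attached overnight, then were exposed to compound for 72 h. Medium was replaced with 5 mg/cm3 MTT, formazan was dissolved in DMSO and absorbance read at 595 nm. Percent growth was taken relative to untreated control minus background. GI50 came from a variable-slope log-inhibitor fit, as mean ± SD of three independent experiments in triplicate.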

Series [1] can be described thus: Growth inhibition of MDCK1 cells after 72 hrs by MTT assay. More on the design: species or system Canis lupus familiaris. Particulars: dog. The method, boiled down: as §2
Another series deals with Raji. As to the kind of experiment: Growth inhibition of human Raji cells after 72 hrs by MTT assay. The format is functional. Summed up: as §1
A short description of series [2]: Solubility of the compound in water. The format is physicochemical.
Series [3] can be described thus: Chemical stability in aqueous solution after several weeks. The format is physicochemical. As to conditions: buffer. The method, boiled down: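 Aqueous compound solutions were monitored for several weeks by UV-Vis absorbance at 220-900 nm. Linearity with concentration was checked up to 3.5 × 10^-5 mol dm-3, and spectra were recorded at 25–90 °C with reproducibility checked on cooling to 25 °C.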

A further series relates to HeLa. As to the kind of experiment: Growth inhibition of human HeLa cells after 72 hrs by MTT assay. The format is functional. The method, boiled down: as §2
The test system of series [4] is Calf thymus DNA. Kind of series: Binding affinity to calf thymus DNA assessed as change in melting temperature at 0.3 compound to ds-polynucleotide ratio by spectrophotometric method. Particulars: Bos taurus. The format is nucleic-acid assay. The method, boiled down: (§3)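 Thermal melting of ct-DNA (sonicated, filtered) or polyA-polyU in Na cacodylate buffer, I = 0.05 mol dm-3, pH 7.0, at given r = [compound]/[polynucleotide]; polynucleotide as phosphate concentration. Tm from maximum of first derivative, checked by tangent method. ΔTm = Tm(complex) − Tm(free nucleic acid), average of at least two measurements, error ±0.5 °C.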

Series [5] concerns Calf thymus DNA. Kind of series: Binding affinity to calf thymus DNA assessed as change in melting temperature at 0.5 compound to ds-polynucleotide ratio by spectrophotometric method. The format is nucleic-acid assay. Particulars: Bos taurus. The method, boiled down: as §3
Series [6] in a line: Binding affinity to polyA-polyU (unknown origin) assessed as change in melting temperature at 0.1 compound to ds-polynucleotide ratio by spectrophotometric method. The method, boiled down: as §3
The subject of series [7] is Calf thymus DNA. As to the kind of experiment: Binding affinity to calf thymus DNA assessed as change in melting temperature at 0.1 compound to ds-polynucleotide ratio by spectrophotometric method. The format is nucleic-acid assay. As to conditions: Bos taurus. The method, boiled down:
as §3

Series [8] can be described thus: Binding affinity to polyA-polyU (unknown origin) assessed as change in melting temperature at 0.3 compound to ds-polynucleotide ratio by spectrophotometric method. Summed up: as §3
Series [9] in a line: Binding affinity to polyA-polyU (unknown origin) assessed as change in melting temperature at 0.5 compound to ds-polynucleotide ratio by spectrophotometric method. Summed up:
as §3

Structures are written as SMILES.

By GI50 is commonly meant the concentration that inhibits growth by half. Higher therefore signals lower sensitivity of the cells. By solubility is commonly meant the dissolved amount per volume that the medium holds. The low end stands for little dissolved substance, the high end for much dissolved substance. A word on the ΔTm: it is the shift of the melting midpoint relative to a reference.

Take `Cl.Cl.Clc1ccc2c(NCCOc3ccc(C4=NCCCN4)cc3)ccnc2c1`: the 50% growth inhibitory concentration (GI50) in the series on K562, in the series on Caco-2, in the series on Raji and in the series on HeLa was over 100 µM in each case. The molecule also returned a GI50 at 72 h in [1] of over 100 µM. Also, the solubility in series [2] was determined as 1000 µM. Further, the Stability entry in series [3] is given as “Stable”.
In the case of `Cl.Cl.N=C(N)c1ccc(Oc2ccnc3cc(Cl)ccc23)cc1`, the GI50 in the series on K562 was found to be 62.5 µM; in the series with Caco-2 it was 57.6 µM; with Raji, 53 µM; in the series on HeLa, 59.1 µM. Further, the ΔTm in the series with Calf thymus DNA [4] is 2.17 °C; with Calf thymus DNA [5] it was 2.07 °C; in series [6], 0 °C; with Calf thymus DNA [7], 1.76 °C; in [8] it was -0.16 °C; in [9] it was -0.26 °C. The molecule also showed a GI50 at 72 h in series [1] of 52.8 µM. In series [2], this molecule returned a solubility of 1000 µM. Also, the Stability entry in series [3] is on record as “Stable”.
With `Cl.Cl.Clc1ccc2c(Oc3ccc(C4=NCCCN4)cc3)ccnc2c1`, the GI50 in the series with K562 amounted to 62 µM; in the series with Caco-2, 53.3 µM; in the series with Raji, 50.8 µM; in the series on HeLa it was 57 µM. For the same molecule, the ΔTm stood at 1.86 °C in the series with Calf thymus DNA [4]; 1.96 °C in the series with Calf thymus DNA [5]; 1.62 °C in series [6]; 2.08 °C in the series with Calf thymus DNA [7]; 1.22 °C in series [8]; 1.32 °C in series [9]. Further, the concentration for 50% growth inhibition (GI50) at 72 h in series [1] came to 37.5 µM. This molecule had a solubility in [2] of 1000 µM. Moreover, the Stability entry in series [3] is recorded as “Stable”.
As to `Cl.Cl.Cl.N=C(N)c1ccc(OCCNc2ccnc3cc(Cl)ccc23)cc1`, the GI50 in the series on K562 is 49.5 µM; with Caco-2 it was 68.6 µM; in the series on Raji, 58.9 µM; with HeLa, 74 µM. The molecule further gave a concentration for 50% growth inhibition (GI50) at 72 h in series [1] of 74.4 µM. Moreover, the concentration in solution in [2] (solubility) came to 1000 µM. For the same molecule, the Stability result in series [3] was “Stable”.
In the case of `CC(C)NC(=N)c1ccc(OCCNc2ccnc3cc(Cl)ccc23)cc1.Cl.Cl.Cl`, the 50% growth inhibitory concentration (GI50) in the series on K562, in the series on Caco-2, in the series with Raji and with HeLa was over 100 µM throughout. Also, the 50% growth inhibitory concentration (GI50) at 72 h in series [1] is over 100 µM. For the same molecule, the solubility in [2] is 1000 µM. In [3], the Stability entry was “Stable”.
`Cl.Cl.Clc1ccc2c(NCCOc3ccc(C4=NCCN4)cc3)ccnc2c1`: the GI50 in the series on K562 worked out at 51.9 µM; in the series with Caco-2, 50.7 µM; with Raji, 51.5 µM; in the series with HeLa, 60.8 µM. Moreover, the concentration for 50% growth inhibition (GI50) at 72 h in series [1] was determined as 78.4 µM. The molecule also showed a solubility in series [2] of 1000 µM. The Stability result in series [3] is “Stable”.
With `CC(C)CNC(=N)c1ccc(OCCNc2ccnc3cc(Cl)ccc23)cc1.Cl.Cl.Cl`, the GI50 in the series on K562 is 77.3 µM; in the series on Caco-2 it was 92.6 µM; with Raji it was 86.2 µM; in the series on HeLa, over 100 µM. The same molecule yielded a 50% growth inhibitory concentration (GI50) at 72 h in series [1] of over 100 µM. Moreover, in series [2], the concentration in solution (solubility) came to 1000 µM. Also, the Stability result in series [3] is recorded as “Stable”.
Regarding `Cl.Cl.N=C(NC1CCCC1)c1ccc(OCCNc2ccnc3cc(Cl)ccc23)cc1`, the concentration for 50% growth inhibition (GI50) in the series on K562 was 76.9 µM; with Caco-2, 84.5 µM; with Raji it was 96.9 µM; in the series on HeLa it was over 100 µM. In addition, the GI50 at 72 h in series [1] was over 100 µM. The solubility in series [2] is 1000 µM. In series [3], the Stability result is reported as “Stable”.
As for `CC(C)NC(=N)c1ccc(Oc2ccnc3cc(Cl)ccc23)cc1.Cl.Cl.Cl`, the GI50 came to 82.9 µM with K562, 47.7 µM in the series with Caco-2, 51.8 µM in the series with Raji and 56.6 µM in the series on HeLa. Besides, the ΔTm with Calf thymus DNA [4] is 2.28 °C; in the series on Calf thymus DNA [5], 2.28 °C; in series [6], 0.36 °C; in the series with Calf thymus DNA [7], 2.01 °C; in series [8] it was -0.36 °C. In addition, it took 57.7 µM to inhibit growth in series [1] by half (GI50 at 72 h). In series [2], this molecule returned a solubility of 1000 µM. Besides, the Stability entry in series [3] is reported as “Stable”.

The values above are taken from ChEMBL document CHEMBL4130346, “New quinoline-arylamidine hybrids: Synthesis, DNA/RNA binding and antitumor activity” (Eur J Med Chem, 2017).
